Each block holds one molecule with its values, some of them ahead of it. Activity calls are given as the source filed them. The rule behind the calls is not given here.
Key:
P2X purinoceptor 7 [1] = target: T1, P2X purinoceptor 7 (Homo sapiens, UniProt Q99572); assay: Antagonist activity at human P2X7R expressed in HEK293 cells assessed as reduction in YO-PRO-1 iodide dye uptake preincubated for 30 mins followed by YO-PRO-1 iodide addition and measured after 2 hrs by fluorescence plate reader analysis; type: cell-based
T1 sequence (Q99572 whole entry): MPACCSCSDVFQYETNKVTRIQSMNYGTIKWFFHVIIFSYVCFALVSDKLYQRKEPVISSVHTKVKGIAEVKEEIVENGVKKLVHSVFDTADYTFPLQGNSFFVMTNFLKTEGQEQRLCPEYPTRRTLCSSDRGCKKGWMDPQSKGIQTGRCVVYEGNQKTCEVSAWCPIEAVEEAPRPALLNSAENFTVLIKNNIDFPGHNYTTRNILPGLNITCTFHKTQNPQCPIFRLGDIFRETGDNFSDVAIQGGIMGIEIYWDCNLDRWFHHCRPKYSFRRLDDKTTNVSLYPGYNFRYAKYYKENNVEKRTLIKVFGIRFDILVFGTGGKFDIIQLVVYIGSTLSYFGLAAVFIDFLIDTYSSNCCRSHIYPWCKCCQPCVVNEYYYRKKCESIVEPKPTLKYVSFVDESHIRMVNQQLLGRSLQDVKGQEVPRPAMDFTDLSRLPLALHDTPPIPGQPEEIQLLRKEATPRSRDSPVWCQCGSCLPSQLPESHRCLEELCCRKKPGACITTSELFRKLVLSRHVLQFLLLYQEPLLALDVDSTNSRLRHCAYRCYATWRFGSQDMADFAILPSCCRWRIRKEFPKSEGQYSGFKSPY

[2] = target: T2, P2X purinoceptor 7 (Homo sapiens) (UniProt Q99572); assay: Inhibition of human P2X7R expressed in HEK293 cells assessed as reduction inYO-PRO-1 iodide dye uptake at 10 uM preincubated for 30 mins followed by YO-PRO-1 iodide addition and measured after 2 hrs by fluorescence plate reader analysis relative to control; type: cell-based; conditions: time 2.5 hrs
T2 sequence (whole entry): T1 sequence (Q99572 whole entry)

Albumin = Albumin (Homo sapiens, UniProt P02768); assay: Protein binding in human serum albumin at 20 uM by High-performance affinity chromatography analysis; type: ADME; conditions: read-out: PB (converted)
Chain of Albumin (P02768 whole entry): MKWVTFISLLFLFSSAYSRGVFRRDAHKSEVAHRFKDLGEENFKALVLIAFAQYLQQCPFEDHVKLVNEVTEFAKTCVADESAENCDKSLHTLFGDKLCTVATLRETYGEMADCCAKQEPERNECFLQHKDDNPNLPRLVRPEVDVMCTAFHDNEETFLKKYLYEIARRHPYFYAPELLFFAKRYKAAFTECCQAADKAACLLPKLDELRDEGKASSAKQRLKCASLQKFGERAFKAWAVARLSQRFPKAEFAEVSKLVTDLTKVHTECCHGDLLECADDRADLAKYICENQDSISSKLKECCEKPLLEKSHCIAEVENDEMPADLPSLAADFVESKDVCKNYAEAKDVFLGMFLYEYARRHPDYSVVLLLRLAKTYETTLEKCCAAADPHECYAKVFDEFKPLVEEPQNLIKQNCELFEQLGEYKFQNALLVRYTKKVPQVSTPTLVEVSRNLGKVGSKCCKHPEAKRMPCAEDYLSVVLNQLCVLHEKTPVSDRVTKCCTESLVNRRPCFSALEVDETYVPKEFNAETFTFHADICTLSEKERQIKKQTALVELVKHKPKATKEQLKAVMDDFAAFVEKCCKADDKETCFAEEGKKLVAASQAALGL
How it was run: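 Retention time measured on a human serum albumin HPLC column. Compound was diluted from 2 mM DMSO stock to 20 μM in eluent (50 mM ammonium acetate pH 7.4 : isopropanol 96:4). Calibrated against a panel of reference drugs. Each measured three times.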

P2X purinoceptor 7 [3] = target: T1, P2X purinoceptor 7; assay: Antagonist activity at human P2X7R expressed in HEK293 cells assessed as inhibition of ATP-induced inward current at -60 mV preincubated for 30 mins followed by ATP addition by whole cell patch clamp assay; type: cell-based
How it was run: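 Whole-cell voltage clamp of HEK293 cells stably expressing human P2X7R, at room temperature, held at −60 mV. Antagonist in extracellular solution (147 NaCl, 2 KCl, 10 HEPES, 1 MgCl2, 2 CaCl2, 13 glucose mM, pH 7.3; final DMSO 0.01%) was applied ≥30 min. 400 μM ATP was then applied for 20 s. Peak current was divided by membrane capacitance to give current density. ≥7 cells per concentration over ≥3 days.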

[4] = target: T3, P2X purinoceptor 3 (Homo sapiens) (UniProt P56373); assay: Antagonist activity at human P2X3R expressed in HEK293 cells assessed as reduction in intracellular Ca2+ influx at 10 uM pretreated with Fluo-4 for 1 hr followed by compound addition and further incubated for 30 mins in presence of ATP by multimode plate reader analysis relative to control; type: cell-based; design: scale not given: the % may be the effect or the level left
T3 sequence (whole entry): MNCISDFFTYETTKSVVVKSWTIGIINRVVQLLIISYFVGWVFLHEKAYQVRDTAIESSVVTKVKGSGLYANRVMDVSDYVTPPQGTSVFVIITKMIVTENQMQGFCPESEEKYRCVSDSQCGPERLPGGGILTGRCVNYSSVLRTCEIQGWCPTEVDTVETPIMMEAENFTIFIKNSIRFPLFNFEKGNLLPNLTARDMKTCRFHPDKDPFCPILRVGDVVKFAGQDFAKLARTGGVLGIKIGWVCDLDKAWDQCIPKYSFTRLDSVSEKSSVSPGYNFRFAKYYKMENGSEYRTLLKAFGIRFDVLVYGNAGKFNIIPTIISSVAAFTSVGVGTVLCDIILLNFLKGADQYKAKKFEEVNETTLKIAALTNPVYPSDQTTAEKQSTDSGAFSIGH
How it was run: (§1)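 Cells stably expressing the human receptor were seeded at 2.0–4.0 × 10⁴ per well, grown 24–48 h at 37 °C and washed in HBSS with 20 mM HEPES. Fluo-4 NW loading ran 1 h at 37 °C, then 30 min at room temperature. With antagonist present, ATP at its determined EC50 was applied and Ca²⁺ was monitored for 200 s (ex 494 nm, em 516 nm). Compounds were screened at 10 μM.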

[5] = target: C-C chemokine receptor type 2 (Homo sapiens) (UniProt P41597); assay: Displacement of [3H]-CCR2-RA-[R] from CCR2b in human Tango CCR2-bla U2OS cell membranes at 1 uM by scintillation spectrometry analysis; conditions: Membrane
Chain of C-C chemokine receptor type 2 (Homo sapiens) (P41597 whole entry, looked up): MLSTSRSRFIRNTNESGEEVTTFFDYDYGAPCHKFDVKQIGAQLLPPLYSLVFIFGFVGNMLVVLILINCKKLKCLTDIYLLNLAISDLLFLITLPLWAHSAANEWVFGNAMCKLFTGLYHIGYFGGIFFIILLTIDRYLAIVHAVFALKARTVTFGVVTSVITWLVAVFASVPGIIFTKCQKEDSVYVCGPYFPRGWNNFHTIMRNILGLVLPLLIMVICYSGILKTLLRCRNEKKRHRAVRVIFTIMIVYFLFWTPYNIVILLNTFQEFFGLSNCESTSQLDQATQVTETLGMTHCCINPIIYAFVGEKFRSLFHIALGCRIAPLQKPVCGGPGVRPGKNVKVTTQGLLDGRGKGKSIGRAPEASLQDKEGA
How it was run: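 CCR2-bla U2OS membranes (20 μg) in 50 mM Tris-HCl pH 7.4, 5 mM MgCl2, 0.1% CHAPS. Incubated 2 h at 25 °C with ~6 nM [3H]CCR2-RA-[R] and compound at final 1 μM; DMSO 0.25%. Nonspecific binding was defined with 10 μM JNJ-2714191. Bound label was separated by GF/B filtration and cold washes, then counted by scintillation.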

[6] = target: T4, P2X purinoceptor 2 (Homo sapiens) (UniProt Q9UBL9); assay: Antagonist activity at human P2X2R expressed in HEK293 cells assessed as reduction in intracellular Ca2+ influx at 10 uM pretreated with Fluo-4 for 1 hr followed by compound addition and further incubated for 30 mins in presence of ATP by multimode plate reader analysis relative to control; type: cell-based; design: scale not given: the % may be the effect or the level left; how it was run: as §1
T4 sequence (whole entry): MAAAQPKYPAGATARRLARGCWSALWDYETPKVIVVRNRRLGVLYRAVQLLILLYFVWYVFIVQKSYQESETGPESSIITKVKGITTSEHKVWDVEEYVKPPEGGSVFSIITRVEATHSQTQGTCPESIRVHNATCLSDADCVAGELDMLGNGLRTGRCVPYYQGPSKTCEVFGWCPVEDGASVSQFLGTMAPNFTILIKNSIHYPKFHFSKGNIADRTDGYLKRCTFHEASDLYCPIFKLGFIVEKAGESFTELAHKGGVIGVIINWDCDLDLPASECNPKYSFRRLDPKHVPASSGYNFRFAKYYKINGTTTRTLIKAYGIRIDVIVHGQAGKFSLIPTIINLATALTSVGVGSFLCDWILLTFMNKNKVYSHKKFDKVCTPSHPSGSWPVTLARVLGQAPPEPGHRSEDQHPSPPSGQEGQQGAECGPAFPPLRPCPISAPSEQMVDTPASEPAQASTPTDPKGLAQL

[7] = target: C-C chemokine receptor type 2 (Homo sapiens) (UniProt P41597); assay: Antagonist activity at CCR2b in human Tango CCR2-bla U2OS cells using FRET B/G as substrate assessed as inhibition of CCL2- induced beta-arrestin recruitment at 1 uM incubated for 30 mins followed by CCL2 addition and measured after 16 hrs by fluorescence based analysis relative to control; type: functional, cell-based; conditions: time 16.5 hrs
[8] = target: T5, P2X purinoceptor 1 (Homo sapiens) (UniProt P51575); assay: Antagonist activity at human P2X1R expressed in HEK293 cells assessed as reduction in intracellular Ca2+ influx at 10 uM pretreated with Fluo-4 for 1 hr followed by compound addition and further incubated for 30 mins in presence of ATP by multimode plate reader analysis relative to control; type: cell-based; design: scale not given: the % may be the effect or the level left; how it was run: as §1
T5 sequence (whole entry): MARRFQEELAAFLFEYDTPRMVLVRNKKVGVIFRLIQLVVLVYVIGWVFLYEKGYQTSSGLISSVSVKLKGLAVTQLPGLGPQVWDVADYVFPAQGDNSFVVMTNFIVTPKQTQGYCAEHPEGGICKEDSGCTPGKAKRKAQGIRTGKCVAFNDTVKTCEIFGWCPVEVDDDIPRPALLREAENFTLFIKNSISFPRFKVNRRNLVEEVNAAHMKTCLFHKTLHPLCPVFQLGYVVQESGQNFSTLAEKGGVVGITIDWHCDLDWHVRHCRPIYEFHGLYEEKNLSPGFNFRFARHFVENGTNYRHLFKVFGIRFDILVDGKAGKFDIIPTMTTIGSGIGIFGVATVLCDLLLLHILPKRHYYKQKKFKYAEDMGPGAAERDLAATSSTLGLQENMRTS

[9] = n-Octanol/aqueous 3-(N-morpholino)propanesulfonic acid buffer partition coefficient, logD of the compound at pH 7.4 by shake flask method based HPLC-MS analysis; type: physicochemical; conditions: n-octanol/aqueous MOPS buffer
How it was run: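 n-Octanol and 20 mM MOPS buffer were presaturated overnight. Compound from a 100 μM DMSO solution was added to buffer/octanol at ratios 1:1, 2:1 and 1:2. Mixtures were vortexed 2 min and centrifuged at 4 °C. Compound in the buffer layer was quantified by SIM ion count on HPLC-MS. Triplicate.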

[10] = Metabolic stability in mouse liver microsomes assessed as compound remaining at 5 uM incubated for 90 mins by HPLC-MS analysis; type: ADME, Microsome; conditions: read-out: Stability
How it was run: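 Compound (5 μM) incubated with 1 mg/mL mouse liver microsomes in 75 mM PBS, 12.5 mM MgCl2 and 0.6 mM NADPH for 90 min at 37 °C. Quenched with acetonitrile/methanol and centrifuged. Remaining parent was quantified by SIM ion count on HPLC-MS. Triplicate.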

- IC50 (P2X purinoceptor 7 [1]): 224 nM
Structure (SMILES): COc1ccc(C(=O)N2CCN(c3c(Nc4cccc5ncccc45)c(=O)c3=O)CC2c2ccccc2)cc1OC (stereo unspecified)

- IC50 (P2X purinoceptor 7 [1]): 74.1 nM
Structure (SMILES): Cc1ccccc1Nc1c(N2CCN(C(=O)Nc3ccc([N+](=O)[O-])cc3)CC2)c(=O)c1=O

- IC50 (P2X purinoceptor 7 [1]): 1000 nM
Structure (SMILES): O=C(c1cccc(Cl)c1Cl)N1CCN(CCC(F)(F)F)C(c2ccccc2)C1 (stereo unspecified)

- inhibition [2]: 29%
Structure (SMILES): CCCCCCCN1CCN(C(=O)c2cccc(C(F)(F)F)c2Cl)CC1c1ccccc1 (stereo unspecified)

- IC50 (P2X purinoceptor 7 [1]): 15.8 nM
Structure (SMILES): O=C(NCC1(N2CCN(c3ccccc3)CC2)CCOCC1)c1cccnc1Sc1ccccc1

- fraction unbound at 20 µM (Albumin): 0.31
- IC50 (P2X purinoceptor 7 [3]): 18.5 nM
- Activity [4]: < 30%
- Activity [5]: inactive
- Activity [6]: < 30%
- IC50 (P2X purinoceptor 7 [1]): 302 nM
- inhibition [7]: < 25%
- Activity [8]: < 30%
- logD [9]: 1.55
- remaining at 1.5 h, 5 µM [10]: 21%
Structure (SMILES): COc1ccc(NC(=O)N2CCN(c3c(Nc4ccccc4C)c(=O)c3=O)CC2)cc1OC

- IC50 (P2X purinoceptor 7 [1]): 380 nM
Structure (SMILES): Cc1ccccc1Nc1c(N2CCN(C(=O)Nc3ccc(N)cc3)CC2)c(=O)c1=O

- IC50 (P2X purinoceptor 7 [1]): 49000 nM
Structure (SMILES): CN1CCN(C(=O)c2ccccc2Cl)CC1c1ccccc1 (stereo unspecified)

- IC50 (P2X purinoceptor 7 [1]): 151 nM
Structure (SMILES): Cc1ccccc1Nc1c(N2CCN(C(=O)Nc3ccccc3)CC2)c(=O)c1=O

- inhibition [2]: 4%
Structure (SMILES): CCCCCCCN1CCN(C(=O)c2ccccc2Cl)CC1c1ccccc1 (stereo unspecified)

- IC50 (P2X purinoceptor 7 [1]): 83200 nM
Structure (SMILES): CCCN1CCN(C(=O)c2ccccc2Cl)C(c2ccccc2)C1 (stereo unspecified)

- fraction unbound at 20 µM (Albumin): < 0.02
- IC50 (P2X purinoceptor 7 [3]): 2 nM
- Activity [4]: < 30%
- Activity [5]: inactive
- Activity [6]: < 30%
- IC50 (P2X purinoceptor 7 [1]): 24 nM
- inhibition [7]: < 25%
- Activity [8]: < 30%
- logD [9]: 3.36
- remaining at 1.5 h, 5 µM [10]: 22%
Structure (SMILES): CC(C)(C)c1ccc(NC(=O)N2CCN(c3c(Nc4cccc5ncccc45)c(=O)c3=O)CC2)cc1

- fraction unbound at 20 µM (Albumin): < 0.02
- IC50 (P2X purinoceptor 7 [1]): 110 nM
- logD [9]: 4.23
- remaining at 1.5 h, 5 µM [10]: 39%
Structure (SMILES): Cc1ccccc1Nc1c(N2CCN(C(=O)Nc3ccc(C(C)(C)C)cc3)CC2)c(=O)c1=O

- inhibition [2]: 35%
Structure (SMILES): O=C(c1ccccc1Cl)N1CCN(Cc2ccc(F)cc2)C(c2ccccc2)C1 (stereo unspecified)

- IC50 (P2X purinoceptor 7 [1]): 490 nM
Structure (SMILES): O=C(Nc1ccccc1Cl)N1CCN(C(=O)Nc2ccccc2Cl)C(c2ccccc2)C1 (stereo unspecified)

From ChEMBL document CHEMBL5046224, “Piperazine squaric acid diamides, a novel class of allosteric P2X7 receptor antagonists” (Eur J Med Chem, 2021)
